Test system: not listed separately
Assay: Inhibition of PDE4
Conditions: not given
Method in brief: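 PDE4 from bovine aorta media layer; [³H]-cAMP hydrolysis, two-step assay, with 1 mM EGTA and cGMP 50 added to suppress PDE3, 50 mM Tris-HCl pH 7.5, 2 mM magnesium acetate, 1 mg/mL BSA, 1% DMSO. IC50 by regression over concentration-response data, mean of three runs.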

SMILES	IC50
CNc1nc(C)nc2c(Cc3ccco3)cnn12	100 nM
CNc1nc(C(F)(F)F)nc2c1ncn2Cc1ccccc1OC	1.4 nM
CNc1nc(C)nc2c(-c3cc4ccccc4o3)cnn12	6200 nM
CCCC#Cc1cnn2c(NC)nc(C)nc12	410 nM
CNc1nc(C)nc2c1ncn2Cc1ccccc1	280 nM
CNc1nc(C)nc2c(Cc3ccccc3)cnn12	98 nM
CNc1nc(C)nc2c(-c3cccc([N+](=O)[O-])c3)cnn12	1200 nM
CCCc1nc(NC)c2ncn(Cc3ccccc3OC)c2n1	7 nM
CC#Cc1cnn2c(NC)nc(C)nc12	6400 nM
CCCc1nc(NC)c2ncn(Cc3ccccc3)c2n1	88 nM
CNc1nc(C)nc2c(C(=O)c3ccccc3)cnn12	120 nM
CCC(O)c1cnn2c(NC)nc(C)nc12 (stereo not given)	4800 nM
CNc1nc(C(F)(F)F)nc2c(Cc3ccccc3)cnn12	77 nM
CNc1nc(C)nc2c(-c3cccc(C(C)=O)c3)cnn12	540 nM
CNc1nc(C)nc2c1ncn2Cc1ccccc1OC	61 nM
CNc1nc(C)nc2c(-c3cccs3)cnn12	2400 nM
CNc1nc(C)nc2c(-c3ccco3)cnn12	3100 nM
CCCc1nc(NC)n2ncc(Cc3ccccc3)c2n1	48 nM
CNc1nc(C(F)(F)F)nc2c(Cc3ccccc3OC)cnn12	11 nM

More lines, now with the values ahead:

IC50	SMILES
130 nM	CNc1nc(C)nc2c(-c3cccc(C(F)(F)F)c3)cnn12
3500 nM	CNc1nc(C)nc2c(-c3cc4ccccc4s3)cnn12
270 nM	CNc1nc(C)nc2c(Cc3ccc4ccccc4c3)cnn12
78 nM	CNc1nc(C)nc2c(Cc3ccoc3)cnn12
13 nM	CCCc1nc(NC)n2ncc(Cc3ccccc3OC)c2n1
2900 nM	CNc1nc(C)nc2c(-c3ccccc3Cl)cnn12
270 nM	CNc1nc(C)nc2c(-c3ccccc3)cnn12
70 nM	CNc1nc(C)nc2c(Cc3cccs3)cnn12
210 nM	CNc1nc(C)nc2c(-c3cccc4ccccc34)cnn12

Test system: not listed separately
Assay: Inhibition of PDE1 at 10 uM in absence of calmodulin
Conditions: not given

SMILES	inhibition
CNc1nc(C)nc2c(Cc3ccccc3)cnn12	37%
CNc1nc(C)nc2c(C(=O)c3ccccc3)cnn12	16%
CCCc1nc(NC)n2ncc(Cc3ccccc3)c2n1	24%
CNc1nc(C(F)(F)F)nc2c(Cc3ccccc3OC)cnn12	20%

The next lines start with the values.

inhibition	SMILES
27%	CCCc1nc(NC)n2ncc(Cc3ccccc3OC)c2n1
21%	CNc1nc(C)nc2c(-c3ccccc3)cnn12

Test system: not listed separately
Assay: Inhibition of PDE1 at 10 uM in presence of calmodulin
Conditions: not given
Method in brief: (§1)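 PDE1 purified from bovine aorta media layer; two-step radioassay with [³H]-cGMP substrate in 50 mM Tris-HCl pH 7.5, 2 mM magnesium acetate, 1 mg/mL BSA. Calmodulin-activated state: 18 nM calmodulin plus 10 mM CaCl₂. Inhibitors from DMSO, 1% final. IC50 by regression from concentration-response curves, mean of three determinations.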

SMILES	inhibition
CNc1nc(C)nc2c(C(=O)c3ccccc3)cnn12	29%
CCCc1nc(NC)n2ncc(Cc3ccccc3)c2n1	25%

The remaining lines, values ahead:

inhibition	SMILES
35%	CCCc1nc(NC)n2ncc(Cc3ccccc3OC)c2n1
20%	CNc1nc(C)nc2c(-c3ccccc3)cnn12

Target: T1, cGMP-dependent 3',5'-cyclic phosphodiesterase (Bos taurus) (UniProt P14099)
T1 sequence (whole entry): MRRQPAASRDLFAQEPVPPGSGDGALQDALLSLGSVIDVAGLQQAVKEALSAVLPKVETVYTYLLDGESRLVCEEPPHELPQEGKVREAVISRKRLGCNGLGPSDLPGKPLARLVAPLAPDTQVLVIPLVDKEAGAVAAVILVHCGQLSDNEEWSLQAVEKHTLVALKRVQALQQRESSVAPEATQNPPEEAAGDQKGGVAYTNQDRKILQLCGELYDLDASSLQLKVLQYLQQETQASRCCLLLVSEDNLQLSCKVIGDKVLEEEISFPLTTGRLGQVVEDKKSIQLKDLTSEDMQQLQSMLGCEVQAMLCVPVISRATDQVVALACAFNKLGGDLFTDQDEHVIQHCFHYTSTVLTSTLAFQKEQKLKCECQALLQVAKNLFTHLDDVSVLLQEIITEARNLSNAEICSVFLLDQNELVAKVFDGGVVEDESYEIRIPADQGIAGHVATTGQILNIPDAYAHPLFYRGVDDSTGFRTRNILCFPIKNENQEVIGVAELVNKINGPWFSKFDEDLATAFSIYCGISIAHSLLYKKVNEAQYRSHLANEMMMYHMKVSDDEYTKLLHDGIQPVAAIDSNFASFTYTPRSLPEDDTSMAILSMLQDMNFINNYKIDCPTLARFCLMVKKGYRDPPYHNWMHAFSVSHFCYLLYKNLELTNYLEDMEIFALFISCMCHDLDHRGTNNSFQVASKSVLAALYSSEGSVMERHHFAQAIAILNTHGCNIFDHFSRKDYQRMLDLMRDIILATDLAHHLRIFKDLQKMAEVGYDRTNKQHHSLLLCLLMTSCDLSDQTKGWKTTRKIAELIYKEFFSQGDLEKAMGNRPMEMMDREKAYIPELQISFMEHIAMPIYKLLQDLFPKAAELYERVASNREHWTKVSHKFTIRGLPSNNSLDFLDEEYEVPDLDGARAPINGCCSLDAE
Assay: Inhibition of bovine aorta PDE2 at 10 uM in absence of cGMP
Conditions: not given

SMILES	inhibition
CNc1nc(C)nc2c(Cc3ccccc3)cnn12	19%
CNc1nc(C)nc2c(C(=O)c3ccccc3)cnn12	15%
CCCc1nc(NC)n2ncc(Cc3ccccc3)c2n1	20%
CNc1nc(C(F)(F)F)nc2c(Cc3ccccc3OC)cnn12	16%

Continued, values first:

inhibition	SMILES
19%	CCCc1nc(NC)n2ncc(Cc3ccccc3OC)c2n1
3.6%	CNc1nc(C)nc2c(-c3ccccc3)cnn12

Target: T1, cGMP-dependent 3',5'-cyclic phosphodiesterase (Bos taurus)
Assay: Inhibition of bovine aorta PDE2 at 10 uM in presence of cGMP
Conditions: not given
Method in brief: (§2)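 PDE2 isolated from cultured bovine aortic endothelial cells; two-step assay using [³H]-cAMP plus 1 mM EGTA in 50 mM Tris-HCl pH 7.5, 2 mM magnesium acetate, 1 mg/mL BSA; activated state with 5 cGMP. DMSO 1% final; IC50 by regression from concentration-response curves, three determinations.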

SMILES	inhibition
CNc1nc(C)nc2c(C(=O)c3ccccc3)cnn12	17%
CCCc1nc(NC)n2ncc(Cc3ccccc3)c2n1	20%

The next lines start with the values.

inhibition	SMILES
31%	CCCc1nc(NC)n2ncc(Cc3ccccc3OC)c2n1
11%	CNc1nc(C)nc2c(-c3ccccc3)cnn12

Test system: not listed separately
Assay: Inhibition of PDE3 at 10 uM
Conditions: not given
Method in brief: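 Bovine aortic media PDE3, two-step assay with [³H]-cAMP plus 1 mM EGTA in Tris-HCl 50 mM pH 7.5, 2 mM Mg acetate, BSA 1 mg/mL; rolipram 50 present to block PDE4 contamination. DMSO 1% final.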

SMILES	inhibition
CNc1nc(C)nc2c(Cc3ccccc3)cnn12	8.6%
CNc1nc(C)nc2c(C(=O)c3ccccc3)cnn12	11%
CCCc1nc(NC)n2ncc(Cc3ccccc3)c2n1	10%
CNc1nc(C(F)(F)F)nc2c(Cc3ccccc3OC)cnn12	24%

Further lines, results first:

inhibition	SMILES
16%	CCCc1nc(NC)n2ncc(Cc3ccccc3OC)c2n1
2.7%	CNc1nc(C)nc2c(-c3ccccc3)cnn12

Test system: not listed separately
Assay: Inhibition of PDE5 at 10 uM
Conditions: not given
Method in brief: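 Bovine aortic media PDE5 measured as [³H]-cGMP hydrolysis in two-step assay with 1 mM EGTA, 50 mM Tris-HCl pH 7.5, 2 mM magnesium acetate, 1 mg/mL BSA; inhibitor in DMSO, 1% final.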

SMILES	inhibition
CNc1nc(C)nc2c(Cc3ccccc3)cnn12	33%
CNc1nc(C)nc2c(C(=O)c3ccccc3)cnn12	8%
CCCc1nc(NC)n2ncc(Cc3ccccc3)c2n1	16%
CNc1nc(C(F)(F)F)nc2c(Cc3ccccc3OC)cnn12	74%

More lines, now with the values ahead:

inhibition	SMILES
38%	CCCc1nc(NC)n2ncc(Cc3ccccc3OC)c2n1
11%	CNc1nc(C)nc2c(-c3ccccc3)cnn12

Test system: PBMC
Assay: Antiinflammatory activity in human PBMC assessed as inhibition of LPS-stimulated TNFalpha release after 24 hrs by trypan blue exclusion test
Assay type: functional, cell-based
Conditions: in the assay text read “ELISA” for “trypan blue exclusion test”
Method in brief: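 Human PBMCs from density-gradient interface, washed in HBSS-CMF, 2 × 10⁶ cells/mL, exposed to drug 10^-8 to 10^-5 M with or without Salmonella abortus equi LPS, 24 h, 37 °C, 5% CO₂. Supernatants stored at -80 °C, then TNFα measured by two-site ELISA (OD 450 nm, o-phenylenediamine), interpolated on standard curve by four-parameter logistics; viability by Trypan blue exclusion.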

SMILES	Activity
CCCc1nc(NC)n2ncc(Cc3ccccc3OC)c2n1	Dose-dependent effect
CNc1nc(C(F)(F)F)nc2c(Cc3ccccc3)cnn12	Dose-dependent effect
CNc1nc(C(F)(F)F)nc2c(Cc3ccccc3OC)cnn12	Dose-dependent effect

Test system: not listed separately
Assay: Inhibition of PDE1 in presence of calmodulin
Conditions: not given
Method in brief: as §1

IC50	SMILES
14000 nM	CNc1nc(C)nc2c(Cc3ccccc3)cnn12

Target: T2, cGMP-dependent 3',5'-cyclic phosphodiesterase (Bos taurus, UniProt P14099)
T2 sequence (P14099 whole entry): T1 sequence (whole entry)
Assay: Inhibition of bovine aorta PDE2 in presence of cGMP
Conditions: not given
Method in brief: as §2

IC50	SMILES
56000 nM	CNc1nc(C)nc2c(Cc3ccccc3)cnn12

From ChEMBL document CHEMBL1149808, “Cyclic nucleotide phosphodiesterase type 4 inhibitors: evaluation of pyrazolo[1,5-a]-1,3,5-triazine ring system as an adenine bioisostere” (Eur J Med Chem, 2008)
